From the RNAGym collection of RNA variant scans (doi:10.1126/science.aae0568)
Fewer inactive variants are shown than the library holds.

B1: tRNA (parent)
chain: GUUCCGUUGGCGUAAUGGUAACGCGUCUCCCUCCUAAGGAGAAGACUGCGGGUUCGAGUCCCGUACGGAACG

Variants of: B1
Assay: yeast fitness relative to wild type (ratio to wild type); higher = fitter; tRNA-Arg(CCU), competitive growth, 37 C, YPD
How it was run: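 Start and end populations of a pooled competition were compared by 100-nucleotide paired-end sequencing of gene amplicons. The Saccharomyces cerevisiae strains carried tRNA-Arg(CCU) gene variants at the native genomic locus, synthesised with a 3% per-site mutation rate at 69 sites, and competed in YPD at 37°C for 24 hours in six parallel replicates. Darwinian fitness relative to wild type was based on the change in genotype frequencies. Genotypes required ≥ 100 starting reads, and estimates < 0.5 were set to 0.5.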

Point of comparison: U16G A69C, yeast fitness 1.04. Against it:
- G17A G58A A69C — lower, 0.575
- G17A A21C C29G — lower, 0.626
- G17A U19G A37G C66U A69U — lower, 0.562
- G17A C34A C55G — lower, ≤ 0.5
- U16G C24U C29G C49G A65G — lower, 0.601
- U16G C34U C46G U59A — lower, ≤ 0.5
- U16G A37U — lower, 0.618
- U16G A37G — lower, 0.673
- U16G C31U G51C A65C — lower, ≤ 0.5
- U16G C24U — lower, 0.822
- G17A C24G C29G A37U — lower, ≤ 0.5
- G17A C34U G38A — lower, 0.581
- G17A C27U U35C C61G — lower, ≤ 0.5
- G17A C34U C55G — lower, 0.508
- U16G C22G A43C — lower, 0.587
- G17A C22U U28C A57G C61U A69U — lower, ≤ 0.5
- G17A C34A — lower, 0.595
- G17A C34U — lower, 0.573
- U16G C49G — lower, 0.636
- U16G C49U — lower, 0.916
- G17A G25C — lower, 0.705
- U16G C29G C62U — lower, ≤ 0.5
- U16G C29G C62G — lower, ≤ 0.5
- G17A C31U U35C A57G C62U — lower, ≤ 0.5
- G17A C22G C29U — lower, ≤ 0.5
- U16G G39A A45C C61A — lower, 0.617
- U16G G23A A40C C66U — lower, ≤ 0.5
- U16G C24G A37U — lower, ≤ 0.5
- G17A C31U C49G A69U — lower, ≤ 0.5
- G17A C22A G63A — lower, ≤ 0.5
- G17A G25C C29G — lower, ≤ 0.5
- G17A A40G — lower, 0.722
- U16G G44C G68A A69U — lower, 0.609
- G17A C24G C27G G67A — lower, 0.583
- U16G A37G A45C C61G A69C — lower, ≤ 0.5
- G17A C29U U35G A37C G38C C49G — lower, 0.545
- U16G U32C A70G — lower, 0.984
- U16G C27G C49A C60A — lower, ≤ 0.5
- U16G A42C U47C — lower, 0.676
- U16G C46A C66A — lower, ≤ 0.5
- G17A A36C A37U A43C C46U C49G G50A — lower, 0.59
- G17A C27G U59A C66A — lower, ≤ 0.5
- G17A C49A G52C G56A A69G — lower, ≤ 0.5
- G17A A20C G25A G68C — lower, ≤ 0.5
- G17A A37C U54A C55A C66G — lower, ≤ 0.5
- G17A C27U — lower, 0.711
- G17A C27G — lower, 0.535
- U16G G63C — lower, 0.694
- U16G C49U C60A C61A — lower, ≤ 0.5
- U16G U28A A42G — lower, 0.665
- U16G C22G C34G G50C A69U — lower, 0.528
- G17A G41C C55A — lower, ≤ 0.5
- G17A C22U C29A A36G A45U — lower, ≤ 0.5
- G17A C22A A45C G63C C66U — lower, ≤ 0.5
- G17A C31A C33U — lower, ≤ 0.5
- U16G A42G — lower, 0.78
- U16G C24G U59A — lower, ≤ 0.5
- G17A A45U — lower, 0.763
- G17A A45C — lower, 0.735
- U16G C46A — lower, 0.754
- U16G C46G — higher, 1.06
- G17A A37C G52C G56C C60A U64A — lower, ≤ 0.5
- G17A C60A C61A — lower, ≤ 0.5
- G17A C29U A57G U59C — lower, ≤ 0.5
- G17A C31G G38C G63C — lower, ≤ 0.5
- U16G C24G U26A G50A — lower, 0.581
- U16G U54C C60A — lower, ≤ 0.5
- G17A C29U C33U C60G — lower, 0.594
- U16G C31U G58A — lower, 0.633
- G17A C22U A45G C46U — lower, 0.538
- G17A C60G G67A — lower, ≤ 0.5
- G17A U32C A40G A65C — lower, ≤ 0.5
- U16G C60U — lower, 0.772
- G17A A37U G38A — lower, ≤ 0.5
- G17A C24G C27G — lower, 0.57
- G17A A20G A42U — lower, 0.644
- G17A U26C C61U A65G G67A — lower, ≤ 0.5
- U16G A36G A45G — lower, 0.745
- G17A A20U C24U A65U — lower, ≤ 0.5
- U16G G48A G68A — higher, 1.09
- G17A A42U C55U C62A — lower, ≤ 0.5
- U16G A57G — lower, 0.805
